Activity calls are given as the source filed them. The calls are words filed in the database; no cut-off is given here.
How the values were obtained:
[1] = molecular target: T1, Protein deacetylase HDAC6 (Homo sapiens, UniProt Q9UBN7); experiment: Inhibition of N-terminal GST-tagged recombinant human HDAC6 expressed in baculovirus infected insect cells using RHKK(Ac)AMC as substrate by fluorescence-based assay
T1 sequence (Q9UBN7 whole entry): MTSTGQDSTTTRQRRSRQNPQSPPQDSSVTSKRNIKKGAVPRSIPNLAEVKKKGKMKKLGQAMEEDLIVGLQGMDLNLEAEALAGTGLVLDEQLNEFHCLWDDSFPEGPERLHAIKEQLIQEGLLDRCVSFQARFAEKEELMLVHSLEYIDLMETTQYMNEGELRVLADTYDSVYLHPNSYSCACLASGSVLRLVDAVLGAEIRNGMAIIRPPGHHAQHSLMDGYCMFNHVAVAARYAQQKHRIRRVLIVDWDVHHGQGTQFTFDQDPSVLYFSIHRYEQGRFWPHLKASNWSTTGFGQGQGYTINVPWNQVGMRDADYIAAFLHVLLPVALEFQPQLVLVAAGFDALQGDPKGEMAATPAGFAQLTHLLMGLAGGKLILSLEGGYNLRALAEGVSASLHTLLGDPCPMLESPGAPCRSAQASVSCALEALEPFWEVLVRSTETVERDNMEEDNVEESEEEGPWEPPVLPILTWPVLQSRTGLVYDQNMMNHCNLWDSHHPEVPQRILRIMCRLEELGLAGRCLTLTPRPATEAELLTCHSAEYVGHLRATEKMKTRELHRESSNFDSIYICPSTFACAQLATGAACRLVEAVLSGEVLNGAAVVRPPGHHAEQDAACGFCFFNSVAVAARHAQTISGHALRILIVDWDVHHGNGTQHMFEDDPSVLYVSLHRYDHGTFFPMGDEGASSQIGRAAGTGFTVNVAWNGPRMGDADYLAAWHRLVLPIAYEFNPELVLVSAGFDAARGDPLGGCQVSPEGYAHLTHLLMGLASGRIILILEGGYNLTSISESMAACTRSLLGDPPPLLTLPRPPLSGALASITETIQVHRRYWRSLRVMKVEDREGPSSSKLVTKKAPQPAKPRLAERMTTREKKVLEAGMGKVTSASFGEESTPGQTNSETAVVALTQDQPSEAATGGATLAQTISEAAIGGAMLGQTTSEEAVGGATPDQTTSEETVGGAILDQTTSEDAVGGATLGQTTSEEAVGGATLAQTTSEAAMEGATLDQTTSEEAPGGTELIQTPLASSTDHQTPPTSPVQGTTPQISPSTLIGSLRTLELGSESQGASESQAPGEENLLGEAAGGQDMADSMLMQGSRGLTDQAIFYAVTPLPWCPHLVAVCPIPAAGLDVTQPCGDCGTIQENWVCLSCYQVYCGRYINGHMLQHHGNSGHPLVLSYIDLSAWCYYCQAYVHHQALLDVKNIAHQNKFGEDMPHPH

[2] = test system: SEM cells; experiment: Inhibition of HDAC6/chymotrypsin-like activity of 20S proteasome in human SEM cells assessed as decrease in aggresome accumulation at IC50 to 2 times IC50 after 18 hrs by FACS analysis; type: cell-based
Procedure, shortened: (§1)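 Cells treated 18 h, then stained with a proteostat aggresome dye plus DNA stain. Imaged by fluorescence microscopy (63X objective) or analysed by FACS, with aggresome propensity factor from relative mean fluorescence intensity.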

[3] = test system: SEM cells; experiment: Cell cycle arrest in human SEM cells assessed as accumulation at S phase after 48 hrs by propidium iodide staining-based FACS analysis; type: functional
[4] = Cytotoxicity against human BCP-ALL cells derived from patient 3 after 72 hrs by CellTiter-Glo luminescent cell viability assay; type: functional, cell-based
[5] = molecular target: T2, Protein deacetylase HDAC6 (Homo sapiens) (UniProt Q9UBN7); experiment: Inhibition of HDAC6 in human HL60 cells assessed as increase in acetyl-alpha tubulin expression at 0.1 to 10 uM after 24 hrs by immunoblot assay; type: cell-based
T2 sequence (whole entry): T1 sequence (Q9UBN7 whole entry)
Procedure, shortened: (§2)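 Cells exposed for 24 h at indicated concentrations; lysates immunoblotted for acetyl-α-tubulin, acetyl-histone H3, PARP, with GAPDH as loading control.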

[6] = Cytotoxicity against human BCP-ALL cells derived from patient 4 after 72 hrs by CellTiter-Glo luminescent cell viability assay; type: functional, cell-based
[7] = molecular target: T3, Proteasome Macropain subunit MB1 (Homo sapiens, UniProt P28074); experiment: Inhibition of chymotrypsin-like activity of 20S proteasome in imatinib-resistant human SUP-B15 cells using Suc-LLVY aminoluciferin as substrate after 2 hrs by proteasome-Glo assay; type: cell-based
T3 sequence (P28074 whole entry): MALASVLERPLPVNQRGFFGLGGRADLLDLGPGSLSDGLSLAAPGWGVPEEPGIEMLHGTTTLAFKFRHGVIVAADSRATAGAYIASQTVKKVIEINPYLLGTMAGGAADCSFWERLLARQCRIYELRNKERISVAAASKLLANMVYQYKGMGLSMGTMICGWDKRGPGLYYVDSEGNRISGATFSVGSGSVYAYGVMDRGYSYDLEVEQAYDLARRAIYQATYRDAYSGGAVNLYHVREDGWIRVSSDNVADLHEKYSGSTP

[8] = test system: SEM cells; experiment: Inhibition of HDAC6/chymotrypsin-like activity of 20S proteasome in human SEM cells assessed as increase in LC3B protein expression at 0.1 to 10 uM after 18 hrs by Western blot assay; type: cell-based
Procedure, shortened: (§3)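 Cells treated 18 h at indicated concentrations; lysates analysed by western blot for heat shock (Grp94, HSP70, HSP40, HSP27), UPR (BIP, ATF4, ATF6, pJNK) and autophagy (LC3B, p62) proteins.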

[9] = test system: SEM cells; experiment: Inhibition of HDAC6/chymotrypsin-like activity of 20S proteasome in human SEM cells assessed as decrease in aggresome accumulation at IC50 to 2 times IC50 after 18 hrs by fluorescence microscopic method; type: cell-based; procedure, shortened: as §1
[10] = molecular target: T2, Protein deacetylase HDAC6 (Homo sapiens); experiment: Inhibition of HDAC6 in imatinib-resistant human SUP-B15 cells assessed as increase in acetyl-alpha tubulin expression at 0.1 to 10 uM after 24 hrs by immunoblot assay; type: cell-based; procedure, shortened: as §2
[11] = test system: SEM cells; experiment: Induction of apoptosis in human SEM cells assessed as increase in caspase 3/7 activity at IC50 after 48 hrs by glo assay relative to control; type: functional
Procedure, shortened: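 Cells treated at IC50 or 2x IC50 for 48 h; caspase-3/7 activity read by luminescence after cleavage of a DEVD-containing luminogenic substrate.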

[12] = test system: SEM cells; experiment: Inhibition of HDAC6/chymotrypsin-like activity of 20S proteasome in human SEM cells assessed as increase in BIP protein expression at 0.1 to 10 uM after 18 hrs by Western blot assay; type: cell-based; procedure, shortened: as §3
[13] = molecular target: Proteasome Macropain subunit (Homo sapiens) (UniProt P49721); experiment: Inhibition of trypsin-like activity of 20S proteasome in human imatinib-resistant SUP-B15 cells at 4 nM to 25 uM using Z-LRR-aminoluciferin as substrate after 2 hrs by proteasome-Glo assay; type: cell-based
Proteasome Macropain subunit (Homo sapiens), sequence (P49721 whole entry): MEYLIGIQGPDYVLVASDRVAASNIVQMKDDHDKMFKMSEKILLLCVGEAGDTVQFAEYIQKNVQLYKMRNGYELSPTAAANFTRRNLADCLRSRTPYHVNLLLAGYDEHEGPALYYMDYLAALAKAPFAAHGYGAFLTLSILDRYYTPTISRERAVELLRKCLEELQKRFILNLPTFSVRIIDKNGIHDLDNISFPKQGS

[14] = test system: SEM cells; experiment: Cell cycle arrest in human SEM cells assessed as reduction in cell levels at G2/M phase at IC50 to 2 times IC50 after 48 hrs by propidium iodide staining-based FACS analysis; type: functional
[15] = test system: SEM cells; experiment: Antiproliferative activity against human SEM cells at IC50 to 2 times IC50 after 24 to 72 hrs by trypan exclusion method; type: functional, cell-based

SMILES: C[C@H](NC(=O)[C@H](CC(=O)NCC(C)(C)C)NC(=O)c1ccc(C(=O)NO)cc1)C(=O)NCc1ccccc1
- IC50 [1]: 270 nM
- inhibition [2]: Active
- Activity [3]: Dose-dependent effect
- IC50 [4]: 5230 nM
- inhibition [5]: Active
- IC50 [6]: 1510 nM
- IC50 [7]: 820 nM
- inhibition [8]: Active
- inhibition [9]: Active
- inhibition [10]: Active
- fold change (FC) [11]: 6
- inhibition [12]: Active
- inhibition [13]: inactive
- Activity [14]: Active
- Activity [15]: Active
